Active and inactive are the calls of the source. No cut-off for these calls is given here.
How the values were obtained:
K562 = experiment: Induction of DNA double strand breaks in human K562 cells assessed as increase in gamma-H2AX level at 25 uM after 4 hrs by chemiluminescence analysis; type: functional, cell-based
Method in brief: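 K562 cells (3.4 × 10^5/mL) exposed 4 h at 37 °C to 25 µM drug or DMSO. Lysed in Tris pH 6.7/SDS buffer; 50 µg protein on 14% SDS-PAGE, PVDF blot. Rabbit anti-γH2AX (1:1000, overnight), GAPDH loading control, HRP secondary. Chemiluminescence imaged by CCD.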

HCT-15 = experiment: Cytotoxicity against human HCT15 cells assessed as cell growth at 50 uM by SRB assay; type: functional; settings: read-out: Activity
Method in brief: (§1)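 Measured in the NCI-60 human tumour cell line panel using five-dose testing. Growth was recorded at each dose for each cell line, and a GI50 was derived for each line.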

SW-620 = experiment: Cytotoxicity against human SW620 cells assessed as cell growth at 50 uM by SRB assay; type: functional; settings: read-out: Activity
SF-268 [1] = experiment: Cytotoxicity against human SF268 cells assessed as cell growth at 50 uM by SRB assay; type: functional; settings: read-out: Activity
SK-MEL-5 [2] = experiment: Cytotoxicity against human SK-MEL-5 cells assessed as cell growth at 50 uM by SRB assay; type: functional; settings: read-out: Activity
OVCAR-5 [3] = experiment: Cytotoxicity against human OVCAR5 cells assessed as cell growth at 50 uM by SRB assay; type: functional; settings: read-out: Activity
PC-3 [4] = experiment: Cytotoxicity against human PC3 cells assessed as cell growth at 50 uM by SRB assay; type: functional; settings: read-out: Activity
T47D = experiment: Cytotoxicity against human T47D cells assessed as cell growth at 50 uM by SRB assay; type: functional; settings: read-out: Activity
HL-60(TB) = experiment: Cytotoxicity against human HL-60(TB) cells by SRB assay; type: functional; method in brief: as §1
SR = experiment: Cytotoxicity against human SR cells by SRB assay; type: functional
Method in brief: (§2)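 NCI-60 panel screen; 5-dose testing giving GI50 per cell line, plus a single 10 µM one-dose test. Method details not given beyond the NCI screen.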

SNB-19 = experiment: Cytotoxicity against human SNB19 cells by SRB assay; type: functional; method in brief: as §2
OVCAR-5 [5] = experiment: Cytotoxicity against human OVCAR5 cells by SRB assay; type: functional; method in brief: as §2
PC-3 [6] = experiment: Cytotoxicity against human PC3 cells by SRB assay; type: functional; method in brief: as §2
MOLT-4 = experiment: Cytotoxicity against human MOLT4 cells assessed as cell growth at 0.005 uM by SRB assay; type: functional; settings: read-out: Activity
SF-295 [7] = experiment: Cytotoxicity against human SF295 cells assessed as cell growth at 0.005 uM by SRB assay; type: functional; settings: read-out: Activity
MDA-MB-435 = experiment: Cytotoxicity against human MDA-MB-435 cells assessed as cell growth at 0.005 uM by SRB assay; type: functional; settings: read-out: Activity
ACHN [8] = experiment: Cytotoxicity against human ACHN cells assessed as cell growth at 0.005 uM by SRB assay; type: functional; settings: read-out: Activity
A549 = experiment: Cytotoxicity against human A549/ATCC cells assessed as cell growth at 0.05 uM by SRB assay; type: functional; settings: read-out: Activity
NCI-H226 [9] = experiment: Cytotoxicity against human NCI-H226 cells assessed as cell growth at 0.05 uM by SRB assay; type: functional; settings: read-out: Activity
SF-295 [10] = experiment: Cytotoxicity against human SF295 cells assessed as cell growth at 0.05 uM by SRB assay; type: functional; settings: read-out: Activity
SK-MEL-2 = experiment: Cytotoxicity against human SK-MEL-2 cells assessed as cell growth at 0.05 uM by SRB assay; type: functional; settings: read-out: Activity
SK-MEL-5 [11] = experiment: Cytotoxicity against human SK-MEL-5 cells assessed as cell growth at 0.05 uM by SRB assay; type: functional; settings: read-out: Activity
OVCAR-8 = experiment: Cytotoxicity against human OVCAR8 cells assessed as cell growth at 0.05 uM by SRB assay; type: functional; settings: read-out: Activity
SK-OV-3 = experiment: Cytotoxicity against human SKOV3 cells assessed as cell growth at 0.05 uM by SRB assay; type: functional; settings: read-out: Activity
A498 [12] = experiment: Cytotoxicity against human A498 cells assessed as cell growth at 0.05 uM by SRB assay; type: functional; settings: read-out: Activity
SF-268 [13] = experiment: Cytotoxicity against human SF268 cells assessed as cell growth at 0.5 uM by SRB assay; type: functional; settings: read-out: Activity
UACC-257 = experiment: Cytotoxicity against human UACC257 cells assessed as cell growth at 0.5 uM by SRB assay; type: functional; settings: read-out: Activity
A498 [14] = experiment: Cytotoxicity against human A498 cells assessed as cell growth at 0.5 uM by SRB assay; type: functional; settings: read-out: Activity
ACHN [15] = experiment: Cytotoxicity against human ACHN cells assessed as cell growth at 0.5 uM by SRB assay; type: functional; settings: read-out: Activity
HOP-62 = experiment: Cytotoxicity against human HOP62 cells assessed as cell growth at 5 uM by SRB assay; type: functional; settings: read-out: Activity; method in brief: as §1
NCI-H460 = experiment: Cytotoxicity against human NCI-H460 cells assessed as cell growth at 5 uM by SRB assay; type: functional; settings: read-out: Activity
U-251 = experiment: Cytotoxicity against human U251 cells assessed as cell growth at 5 uM by SRB assay; type: functional; settings: read-out: Activity
IGROV-1 = experiment: Cytotoxicity against human IGROV1 cells assessed as cell growth at 5 uM by SRB assay; type: functional; settings: read-out: Activity
A498 [16] = experiment: Cytotoxicity against human A498 cells assessed as cell growth at 5 uM by SRB assay; type: functional; settings: read-out: Activity
CAKI-1 = experiment: Cytotoxicity against human Caki1 cells assessed as cell growth at 5 uM by SRB assay; type: functional; settings: read-out: Activity
MCF7 = experiment: Cytotoxicity against human MCF7 cells assessed as cell growth at 5 uM by SRB assay; type: functional; settings: read-out: Activity
HOP-92 = experiment: Cytotoxicity against human HOP92 cells assessed as cell growth at 50 uM by SRB assay; type: functional; settings: read-out: Activity; method in brief: as §1
NCI-H226 [17] = experiment: Cytotoxicity against human NCI-H226 cells assessed as cell growth at 50 uM by SRB assay; type: functional; settings: read-out: Activity
NCI-H322M = experiment: Cytotoxicity against human NCI-H322M cells assessed as cell growth at 50 uM by SRB assay; type: functional; settings: read-out: Activity
COLO 205 = experiment: Cytotoxicity against human COLO205 cells assessed as cell growth at 50 uM by SRB assay; type: functional; settings: read-out: Activity
HCC 2998 = experiment: Cytotoxicity against human HCC2998 cells assessed as cell growth at 50 uM by SRB assay; type: functional; settings: read-out: Activity; method in brief: as §1
[18] = read-out: LC50 (the source's name)
[19] = read-out: pLC50 (the source's name) (converted)

For COc1cc([C@@H]2c3cc4c(cc3[C@@H](NC(=O)CN3CCN(CCCCCCCCCCN5CCN(CC(=O)N[C@@H]6c7cc8c(cc7[C@@H](c7cc(OC)c(O)c(OC)c7)[C@H]7C(=O)OC[C@@H]76)OCO8)CC5)CC3)[C@H]3COC(=O)[C@H]23)OCO4)cc(OC)c1O, the Activity (K562) was “Active”, the growth at 50 µM (HCT-15) was -64% and the growth at 50 µM (SW-620) was -89%. For the same molecule, the growth at 50 µM (SF-268 [1]) was -40%, the growth at 50 µM (SK-MEL-5 [2]) was -68% and the growth at 50 µM (OVCAR-5 [3]) was -88%. It also gave a growth at 50 µM (PC-3 [4]) of -51%, a growth at 50 µM (T47D) of -40% and a GI50 (HL-60(TB); read-out: GI50) of 113 nM. For the same molecule, the CC50 (HL-60(TB); [18]) was over 50000 nM, the TGI (HL-60(TB); read-out: TGI) was 901 nM and the GI50 (HL-60(TB); read-out: pGI50 (converted)) was 112 nM. It also gave a CC50 (HL-60(TB); [19]) of over 50100 nM, a TGI (HL-60(TB); read-out: pTGI (converted)) of 891 nM and a GI50 (SR; read-out: GI50) of 232 nM. It also gave a CC50 (SR; [18]) of over 50000 nM, a TGI (SR; read-out: TGI) of 1810 nM and a GI50 (SR; read-out: pGI50 (converted)) of 229 nM. The CC50 (SR; [19]) was over 50100 nM, the TGI (SR; read-out: pTGI (converted)) was 1820 nM and the GI50 (SNB-19; read-out: GI50) was 352 nM. It also gave a CC50 (SNB-19; [18]) of 2790 nM, a TGI (SNB-19; read-out: TGI) of 1100 nM and a GI50 (SNB-19; read-out: pGI50 (converted)) of 355 nM. For the same molecule, the CC50 (SNB-19; [19]) was 2820 nM, the TGI (SNB-19; read-out: pTGI (converted)) was 1100 nM and the GI50 (OVCAR-5 [5]; read-out: GI50) was 830 nM. It also gave a CC50 (OVCAR-5 [5]; [18]) of 19500 nM, a TGI (OVCAR-5 [5]; read-out: TGI) of 5650 nM and a GI50 (OVCAR-5 [5]; read-out: pGI50 (converted)) of 832 nM. It also gave a CC50 (OVCAR-5 [5]; [19]) of 19500 nM, a TGI (OVCAR-5 [5]; read-out: pTGI (converted)) of 5620 nM and a GI50 (PC-3 [6]; read-out: GI50) of 903 nM. The CC50 (PC-3 [6]; [18]) was 47700 nM, the TGI (PC-3 [6]; read-out: TGI) was 8940 nM and the GI50 (PC-3 [6]; read-out: pGI50 (converted)) was 912 nM. It also gave a CC50 (PC-3 [6]; [19]) of 47900 nM, a TGI (PC-3 [6]; read-out: pTGI (converted)) of 8910 nM and a growth at 0.005 µM (MOLT-4) of 88%. The growth at 0.005 µM (SF-295 [7]) was 92%, the growth at 0.005 µM (MDA-MB-435) was 96% and the growth at 0.005 µM (ACHN [8]) was 100%. For the same molecule, the growth at 0.05 µM (A549) was 29%, the growth at 0.05 µM (NCI-H226 [9]) was 83% and the growth at 0.05 µM (SF-295 [10]) was 88%. It also gave a growth at 0.05 µM (SK-MEL-2) of 89%, a growth at 0.05 µM (SK-MEL-5 [11]) of 96% and a growth at 0.05 µM (OVCAR-8) of 92%. It also gave a growth at 0.05 µM (SK-OV-3) of 85%, a growth at 0.05 µM (A498 [12]) of 72% and a growth at 0.5 µM (SF-268 [13]) of 49%. For the same molecule, the growth at 0.5 µM (UACC-257) was 73%, the growth at 0.5 µM (A498 [14]) was 51% and the growth at 0.5 µM (ACHN [15]) was 41%. It also gave a growth at 5 µM (HOP-62) of -73%, a growth at 5 µM (NCI-H460) of 33% and a growth at 5 µM (U-251) of 9%. The growth at 5 µM (IGROV-1) was 9%, the growth at 5 µM (A498 [16]) was -9% and the growth at 5 µM (CAKI-1) was 28%. It also gave a growth at 5 µM (MCF7) of 18%, a growth at 50 µM (HOP-92) of -46% and a growth at 50 µM (NCI-H226 [17]) of -95%. The growth at 50 µM (NCI-H322M) was -23%, the growth at 50 µM (COLO 205) was -35% and the growth at 50 µM (HCC 2998) was -100%.

— ChEMBL document CHEMBL3588757, “Structure-based design, synthesis and biological testing of piperazine-linked bis-epipodophyllotoxin etoposide analogs” (Bioorg Med Chem, 2015)
